In brackets after ≈: the same amount, converted by molar mass. Activity calls are given as the source filed them. No cut-off for these calls is given here. A value given as a limit tells only on which side of the number the result lay.

As a reminder, the MIC is the least concentration at which growth counts as inhibited.

In series [1] the test system is Bacillus subtilis. Nature of the series: Antibacterial activity against Bacillus subtilis ATCC 6051 after 20 hrs. Format: functional. The method, boiled down: (§1)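 Broth microdilution MIC: exponential-phase bacteria at 10^5 to 10^6 CFU/ml in Mueller-Hinton broth. Compound serial dilutions made in PBS and mixed 1:1 by volume with the cells, so broth is 50% v/v. Incubated 20 hours at 37°C, and the minimum inhibitory concentration was recorded.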

A short description of series [2]: Toxicity against RBC assessed as hemolytic activity. The series is classed as cell-based. Conditions: erythrocyte. The procedure, abridged: (§2)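 Donor whole blood in heparin/ACD was chilled to 4°C, pelleted at 1000g and washed three times in phosphate/NaCl/HEPES buffer, then resuspended in PBS. Cells were mixed 1:1 with serial dilutions in PBS and held 1 h at 37°C, then spun. Diluted supernatant was read at 540 nm against buffer, with percent lysis set against 1% Triton X-100.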

A short description of series [3]: Therapeutic index, ratio of MHC for RBC to MIC for Bacillus subtilis ATCC 6051. As to conditions: red blood cells (RBC); read-out: TI. The procedure, abridged: (§3)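 Ratio of MHC to MIC. MIC: exponential-phase B. subtilis ATC6051 or E. coli MG1655 at 10^5–10^6 CFU/ml in Mueller-Hinton broth, mixed 1:1 with serial dilutions in PBS (50% v/v broth), 20 h at 37°C. MHC: lowest concentration giving ≥2% lysis of washed donor red cells after 1 h at 37°C.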

In series [4] the test system is Bacillus subtilis. Nature of the series: Antibacterial activity against Bacillus subtilis ATCC 6051 at 20 uM after 4 hrs. Format: functional, organism-based. As to conditions: ATC6051. The procedure, abridged:
(§4)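 Killing assay: exponential-phase bacteria suspended in PBS at 10^5–10^6 CFU/ml and preincubated for 1 hour at 37°C. Compound added and exposure lasted 4 hours. Samples were taken, diluted in four ten-fold steps in PBS and plated on agar overnight at 37°C. Colonies were counted manually and averages plotted on a log scale.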

For series [5], the system named is Escherichia coli. The series can be described thus: Antibacterial activity against Escherichia coli MG1655 at 20 uM after 4 hrs. Format: functional, organism-based. As to conditions: 50 uM, in the assay text read “50 uM” for “20 uM”. The method, boiled down: as §4
The nature of series [6]: Therapeutic index, ratio of MHC for RBC to MIC for Escherichia coli MG1655. Conditions: red blood cells (RBC); read-out: TI. The method, boiled down: as §3
Series [7] has as its system Escherichia coli. Nature of the series: Antibacterial activity against Escherichia coli MG1655 after 20 hrs. Format: functional. The procedure, abridged:
as §1

Series [8] can be described thus: Toxicity against RBC assessed as hemolytic activity at 1 to 2 mM. The series is classed as cell-based, Erythrocyte. As to conditions: red blood cells (RBC); read-out: Activity. The procedure, abridged:
as §2

Series [9] can be described thus: Toxicity against RBC assessed as hemolytic activity at 2 mM. The series is classed as cell-based. Conditions: erythrocyte, 2000 µM. The method, boiled down:
as §2

Series [10] can be described thus: Toxicity against bovine BAEC cells. The series is classed as cell-based, Bos taurus. As to conditions: cattle. The procedure, abridged:
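Bovine aortic endothelial cells, passage 4–15, grown in DMEM with 10% FBS. Lipoplexes made with or without DOPE at several charge ratios up to 12 were added in serum-free OptiMem for 2 h at 37°C, then replaced with growth medium. About 20 h later, viability was read as ATP luminescence (CellTiter-Glo, 30 min), normalised to naked plasmid DNA, n = 8.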

For the compound `C[C@H](CCC(=O)NCCCNCCCCNCCCN)[C@H]1CCC2=C3CC[C@@H]4C[C@H](O)CC[C@]4(C)[C@H]3C[C@H](O)[C@@]21C`, the minimal inhibitory concentration (MIC) stood at 28 µM (≈ 16.1 µg/mL) in series [1] (ATC6051, 20 h) and 111 µM (≈ 63.8 µg/mL) in series [7] (MG1655, 20 h). For the same compound, in series [2], the MHC was 500 µM. In addition, the results for the selectivity ratio in series [3] and in [6] were 18 and 5, respectively. The result in series [4] and in [5] was Active. Further, the hemolysis at up to 2000 µM in [8] came out at 30%.

Consider `C[C@H](CCC(=O)NCCCNCCCCNCCCN)[C@H]1CC[C@H]2[C@@H]3[C@H](O)C[C@@H]4C[C@H](O)CC[C@]4(C)[C@H]3C[C@H](O)[C@]12C`, for which the MIC in series [1] (ATC6051, 20 h) is greater than 432 µM; in series [7] (MG1655, 20 h), greater than 432 µM. Further, the MHC in series [2] worked out at 500 µM. Also, the selectivity ratio in [3] and in series [6] was less than 1 in each case. For the same compound, the hemolysis at up to 2000 µM in [8] turned out to be 30%.

Turning to `C[C@H](CCC(=O)NCCCNCCCCNCCCN)[C@H]1CC[C@H]2[C@@H]3CC[C@@H]4C[C@H](O)CC[C@]4(C)[C@H]3CC[C@]12C`, the MIC in series [1] (ATC6051, 20 h) stood at 57 µM (≈ 32 µg/mL); in series [7] (MG1655, 20 h) it was 228 µM (≈ 128 µg/mL). Besides, in [2], the MHC is 500 µM. The selectivity ratio stood at 9 in series [3] and 2 in series [6]. The result in [4] and in [5] was Active. Besides, in series [8], the hemolysis at up to 2000 µM came out at 30%.

Regarding `C[C@H](CCC(=O)NCCCNCCCCNCCCNC(=O)CC[C@H](C)[C@@H]1CC[C@@H]2[C@@H]3[C@@H](C[C@@H](O)[C@]21C)[C@]1(C)CC[C@H](O)C[C@@H]1C[C@@H]3O)[C@H]1CC[C@H]2[C@@H]3[C@H](O)C[C@@H]4C[C@H](O)CC[C@]4(C)[C@H]3C[C@H](O)[C@]12C`, the MIC turned out to be 4 µM (≈ 3.93 µg/mL) in series [1] (ATC6051, 20 h) and 16 µM (≈ 15.7 µg/mL) in series [7] (MG1655, 20 h). In addition, the MHC in [2] is 250 µM. The Activity result in [9] is recorded as “Toxic”. The selectivity ratio in [3] was 61; in series [6], 15.

For POLYMYXIN B, the MIC stood at 1 µM in series [1] (ATC6051) and 6 µM in series [7].

On to `C[C@H](CCC(=O)NCCCNCCCCNCCCN)[C@H]1CC[C@H]2[C@@H]3CC=C4C[C@@H](O)CC[C@]4(C)[C@H]3CC[C@]12C`, for which the MIC in series [1] (ATC6051, 20 h) came to 57 µM (≈ 31.9 µg/mL); in series [7] (MG1655, 20 h) it was 115 µM (≈ 64.3 µg/mL). The MHC in [2] turned out to be 1000 µM. Besides, the selectivity ratio in series [3] amounted to 18; in series [6], 9. The Activity entry in series [10] was “Toxic”. Moreover, in series [8], the hemolysis at up to 2000 µM stood at 30%.

The values above are taken from ChEMBL document CHEMBL1139239, “A series of cationic sterol lipids with gene transfer and bactericidal activity” (Bioorg Med Chem, 2009).
